Measurements taken from ChEMBL document CHEMBL1629529, “Design, synthesis, and evaluation of diarylpyridines and diarylanilines as potent non-nucleoside HIV-1 reverse transcriptase inhibitors” (J Med Chem, 2010).
pEC50: −log10 of the molar value.

How the values were obtained:
[1] = tested on: Human immunodeficiency virus 1; experiment: Antiviral activity against HIV1; format: functional, organism-based
[2] = Cytotoxicity in human TZM-bl cells after 4 day by XTT assay; format: cell-based; details: 96 h
[3] = tested on: Human immunodeficiency virus 1; experiment: Antiviral activity against HIV1 3B infected in human MT2 cells assessed as reduction in p24 antigen level after 4 days by ELISA; format: functional, organism-based; details: for pEC50: Human immunodeficiency virus 1, 3B, MT2, 96 h, read-out: EC50
Outline: (§1)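 MT-2 cells (10^4/well) were infected with 100 TCID50 virus in RPMI 1640 with 10% FBS, with or without graded compound concentrations, overnight. Supernatant was then replaced with compound-free medium. On day 4 post-infection, supernatant was mixed 1:1 with 5% Triton X-100 and p24 antigen was quantified by ELISA. Percent inhibition was converted to EC50 with CalcuSyn. Tested at least in triplicate.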

MT2 = experiment: (§2) Cytotoxicity in human MT2 cells after 4 day by XTT assay; format: cell-based; details: mt2, 96 h
Outline: (§3)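 MT-2 cells (5 · 10^5/mL) were mixed with an equal volume of graded compound concentrations and incubated 4 days at 37 °C. XTT solution (1 mg/mL) containing 0.02 μM phenazine methosulphate was then added. After 4 h, absorbance at 450 nm was read.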

[4] = tested on: Human immunodeficiency virus 1; experiment: Antiviral activity against HIV1 NL4-3 infected in human TZM-bl cells after 2 days by luciferase reporter gene assay; details: for pEC50: Human immunodeficiency virus 1, NL4-3, TZM-bl, 48 h, read-out: EC50
[5] = Selectivity index, ratio of CC50 for human TZM-bl cells to EC50 for HIV1 NL4-3; format: toxicity, cell-based; details: for Ratio CC50/EC50: tzm-bl
[6] = Selectivity index, ratio of CC50 for human MT2 cells to EC50 for HIV1 3B; format: toxicity, cell-based; details: for Ratio CC50/EC50: mt2
Outline: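 SI = CC50/EC50 (p24 ELISA). XTT (1 mg/mL) containing 0.02 μM PMS was added for 4 h, then absorbance was read at 450 nm. CC50 was calculated with CalcuSyn.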

[7] = tested on: Human immunodeficiency virus 1; experiment: Resistance index, ratio of EC50 for multidrug resistant HIV1 RTMDR to EC50 for wild type HIV1 NL4-3; format: functional
[8] = tested on: Human immunodeficiency virus 1; experiment: Antiviral activity against multidrug resistant HIV1 A17 containing reverse transcripatseK103N and Y181C mutation infected in human MT2 cells assessed as reduction in p24 antigen level after 4 days by ELISA; format: functional, organism-based; details: Human immunodeficiency virus 1, A17, MT2, 96 h; outline: as §1
[9] = tested on: Human immunodeficiency virus 1; experiment: Resistance index, ratio of EC50 for multidrug resistant HIV1 A17 to EC50 for wild type HIV1 3B; format: functional
[10] = tested on: Human immunodeficiency virus 1; experiment: Antiviral activity against multidrug resistant HIV1 RTMDR containing reverse transcriptase L74V, M41L, V106A and T215Y mutant infected in human TZM-bl cells after 2 days by luciferase reporter gene assay; details: Human immunodeficiency virus 1, RTMDR, 48 h
[11] = as §2; format: cell-based; details: MT2 cells; outline: as §3
[12] = tested on: Human immunodeficiency virus 1; experiment: Antiviral activity against multidrug resistant HIV1 RTMDR containing reverse transcriptase L74V, M41L, V106A and T215Y mutant infected in human TZM-bl cells after 4 days by luciferase reporter gene assay; format: functional, organism-based; details: Human immunodeficiency virus 1, RTMDR, 96 h

Compound	pEC50 [1]	CC50 [2]	pEC50 [3]	CC50 (MT2)	pEC50 [4]	Ratio CC50/EC50 [5]	Ratio CC50/EC50 [6]	Ratio EC50 [7]	pEC50 [8]	Ratio EC50 [9]	pEC50 [10]	CC50 at 96 h [11]	EC50 ([4]; tzm-bl)	pEC50 [12]	EC50 ([3]; mt2)	selectivity ratio ([6]; MT2 cells, read-out: Ratio CC50/EC50)	selectivity ratio ([5]; TZM-bl cells, read-out: Ratio CC50/EC50)
Cc1cc(C#N)cc(C)c1Oc1cc(Nc2ccc(C#N)cc2)c(N)cc1[N+](=O)[O-]	8.52																
CC(=O)/C=C/c1cc(C)c(Oc2cc(Nc3ccc(C#N)cc3)c(N)cc2[N+](=O)[O-])c(C)c1		5880 nM	7.33	22600 nM	8.20												
Cc1cc(Br)cc(C)c1Oc1ccc(N)c(Nc2ccc(C#N)cc2)n1		15500 nM	7.48	9610 nM	8.14	2132	291	0.93	5.46	106	8.17						
Cc1cc(Br)cc(C)c1Oc1ccc([N+](=O)[O-])c(Nc2ccc(C#N)cc2)n1		> 45700 nM	7.35	65100 nM	7.30	> 909	1447	1.55	< 5.00	>222	7.11						
C=CCc1cc(C)c(Oc2ccc([N+](=O)[O-])c(Nc3ccc(C#N)cc3)n2)c(C)c1			5.87				27.37					39700 nM	Not Active				
C=CCc1cc(C)c(Oc2ccc(N)c(Nc3ccc(C#N)cc3)n2)c(C)c1		8460 nM	7.17	14000 nM	8.16	1228	209	2.23	< 5.00	> 149				7.81			
Cc1cc(C#CC2CC2)cc(C)c1Oc1ccc([N+](=O)[O-])c(Nc2ccc(C#N)cc2)n1					< 4.33										Not Active		
Cc1cc(C#CC2CC2)cc(C)c1Oc1ccc(N)c(Nc2ccc(C#N)cc2)n1		7450 nM	6.39	5710 nM	7.04	82	14	1.34	< 5.00	> 24				6.92			
Cc1cc(C(O)C[N+](=O)[O-])cc(C)c1Oc1ccc([N+](=O)[O-])c(Nc2ccc(C#N)cc2)n1 (stereo not drawn)		> 44500 nM	5.77	27100 nM	6.51	> 145	16										
Cc1cc(C(O)C[N+](=O)[O-])cc(C)c1Oc1ccc(N)c(Nc2ccc(C#N)cc2)n1.Cl (stereo not drawn)		7020 nM	7.17	20600 nM	8.00	695	303										
Cc1cc(/C=C/C(=O)O)cc(C)c1Oc1ccc([N+](=O)[O-])c(Nc2ccc(C#N)cc2)n1		27800 nM	5.09	34800 nM	4.83												
Cc1cc(/C=C/C(=O)O)cc(C)c1Oc1ccc(N)c(Nc2ccc(C#N)cc2)n1		18000 nM	6.20	15700 nM	6.22												
CC(=O)/C=C/c1cc(C)c(Oc2ccc([N+](=O)[O-])c(Nc3ccc(C#N)cc3)n2)c(C)c1		> 46700 nM	6.22	> 47900 nM	7.61												
CC(=O)CCc1cc(C)c(Oc2ccc(N)c(Nc3ccc(C#N)cc3)n2)c(C)c1		9250 nM	7.26	18400 nM	8.71	4744		1.64	6.14	13				8.49		1840	
Cc1cc(/C=C/C#N)cc(C)c1Oc1ccc([N+](=O)[O-])c(Nc2ccc(C#N)cc2)n1		> 48700 nM	7.31	> 100000 nM	8.10	> 6082	> 2041	1.85	< 5.00	> 204				7.83			
Cc1cc(/C=C/C#N)cc(C)c1Oc1ccc(N)c(Nc2ccc(C#N)cc2)n1		9750 nM	> 7.85	5630 nM	9.15	13732	> 402	0.83	6.70	14				9.23			
Cc1cc(/C=C/C#N)cc(C)c1Oc1ccc([N+](=O)[O-])c(Nc2ccc(C#N)cc2)c1		> 48800 nM	7.43	> 100000 nM	7.98		> 2702	1.63	< 5.00	>270	7.77						4690
Cc1cc(/C=C/C#N)cc(C)c1Oc1ccc(N)c(Nc2ccc(C#N)cc2)c1		25000 nM	> 7.85	8830 nM	9.26	45455	> 631	3.25	6.22	43	8.75						
CC(=O)/C=C/c1cc(C)c(Oc2cc(Nc3ccc(C#N)cc3)c([N+](=O)[O-])cc2[N+](=O)[O-])c(C)c1		24400 nM	6.46	> 100000 nM	6.84	167	> 286										
Cc1cc(/C=C/C#N)cc(C)c1Oc1cc(Nc2ccc(C#N)cc2)c([N+](=O)[O-])cc1[N+](=O)[O-]		> 44000 nM	6.43	21700 nM	7.01	> 453	59.35										
Cc1cc(/C=C/C#N)cc(C)c1Oc1cc(Nc2ccc(C#N)cc2)c(N)cc1[N+](=O)[O-]		> 47100 nM	> 7.85	88200 nM	9.42	> 123842	> 6298	2.29	7.02	6.79				9.06			
Cc1cc(/C=C/C#N)cc(C)c1Oc1cc(Nc2ccc(C#N)cc2)c(N)cc1N		14400 nM	> 7.85	18900 nM	8.37	3356	> 1353	0.47	5.52	128				8.70			
C#Cc1cc(C)c(Oc2ccc([N+](=O)[O-])c(Nc3ccc(C#N)cc3)n2)c(C)c1								1.94	< 5.00	> 40				6.67			
C#Cc1cc(C)c(Oc2ccc(N)c(Nc3ccc(C#N)cc3)n2)c(C)c1								1.34	5.84	34				8.05			
Cc1cc(I)cc(C)c1Oc1ccc(N)c(Nc2ccc(C#N)cc2)n1								0.67	5.71	36							
Cc1cc(C#N)cc(C)c1Oc1ccc(N)c(Nc2ccc(C#N)cc2)n1			7.82	> 100000 nM		13206	> 6667	1.41	6.41	26							
Cc1cc(I)cc(C)c1Oc1ccc([N+](=O)[O-])c(Nc2ccc(C#N)cc2)n1								1.55	< 5.00	>127							
Cc1cc(C#N)cc(C)c1Oc1nc(Nc2ccc(C#N)cc2)nc(N)c1Br [ETRAVIRINE]		8960 nM	7.39	50700 nM					6.48					9.00			
